Assay results: article PMC5884419 (European journal of pharmaceutical sciences : official …, 2018)
Where two headings read alike, the source gives them in different places. Marks after values point to notes of the source that are not given here.

Tests used:
[1] = tested on: human ABCB1; conditions: ref Weidner et al., 2015; cited from earlier work
[2] = mice, 1 h after i.v. 10 mg/kg; ref Zhang et al., 2011; cited from earlier work
[3] = target: T1, Abcb1a/b (Mus musculus, UniProt P21447); conditions: Abcb1a/b^(-/-) and Abcb1a/b^(-/-)Abcg2^(-/-) mice; ref Liu et al., 2012; cited from earlier work
T1 sequence (P21447 whole entry): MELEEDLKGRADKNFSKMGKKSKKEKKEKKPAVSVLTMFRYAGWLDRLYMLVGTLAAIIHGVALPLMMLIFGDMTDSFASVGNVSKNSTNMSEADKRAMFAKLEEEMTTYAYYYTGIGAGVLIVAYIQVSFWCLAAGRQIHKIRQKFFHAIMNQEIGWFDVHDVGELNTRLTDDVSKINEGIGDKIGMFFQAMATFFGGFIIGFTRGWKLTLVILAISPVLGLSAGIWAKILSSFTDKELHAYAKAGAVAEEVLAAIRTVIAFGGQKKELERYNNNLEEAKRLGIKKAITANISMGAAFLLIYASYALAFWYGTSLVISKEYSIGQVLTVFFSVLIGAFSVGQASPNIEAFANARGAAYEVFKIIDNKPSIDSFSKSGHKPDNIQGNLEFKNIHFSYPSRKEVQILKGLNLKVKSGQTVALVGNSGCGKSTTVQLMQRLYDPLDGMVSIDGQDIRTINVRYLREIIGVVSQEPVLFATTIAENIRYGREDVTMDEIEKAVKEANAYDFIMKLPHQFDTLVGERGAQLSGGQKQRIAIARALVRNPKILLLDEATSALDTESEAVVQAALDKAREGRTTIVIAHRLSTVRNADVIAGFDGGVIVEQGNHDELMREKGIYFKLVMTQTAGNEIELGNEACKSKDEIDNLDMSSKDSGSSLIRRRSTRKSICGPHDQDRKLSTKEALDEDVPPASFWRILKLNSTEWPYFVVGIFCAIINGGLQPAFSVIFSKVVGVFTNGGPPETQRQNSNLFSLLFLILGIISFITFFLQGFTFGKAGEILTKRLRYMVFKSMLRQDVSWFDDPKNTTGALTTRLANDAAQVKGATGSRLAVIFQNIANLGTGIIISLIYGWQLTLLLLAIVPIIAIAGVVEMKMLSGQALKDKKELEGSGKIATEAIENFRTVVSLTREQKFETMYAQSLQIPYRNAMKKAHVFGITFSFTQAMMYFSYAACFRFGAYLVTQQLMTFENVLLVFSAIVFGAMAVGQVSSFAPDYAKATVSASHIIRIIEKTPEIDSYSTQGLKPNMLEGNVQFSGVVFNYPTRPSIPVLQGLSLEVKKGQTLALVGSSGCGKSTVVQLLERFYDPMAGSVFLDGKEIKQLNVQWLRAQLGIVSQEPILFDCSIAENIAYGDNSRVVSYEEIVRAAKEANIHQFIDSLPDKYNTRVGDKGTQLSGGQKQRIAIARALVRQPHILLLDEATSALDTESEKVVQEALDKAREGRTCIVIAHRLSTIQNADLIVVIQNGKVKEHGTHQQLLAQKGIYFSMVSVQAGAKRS

[4] = rat plasma; ref Liu et al., 2014; cited from earlier work
[5] = tolerability of co-injected pharmacologic dose of unlabeled Ko143; format: in vivo; conditions: wild-type mice, 10 mg/kg i.v. co-injected with radiotracer
[6] = plasma concentration after i.v. administration; format: in vivo, mice; conditions: mouse, iv, 10 mg/kg
[7] = tested on: ABCB1; conditions: ref Hugger et al., 2002, cited from earlier work
[8] = radio-TLC analysis of radiolabeled metabolites in tissues and fluids; format: in vivo, mice; conditions: 20 min after i.v. injection
How it was run: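 Female FVB wild-type and Abcb1a/b(-/-)Abcg2(-/-) mice, 7–8 weeks old, under isoflurane, given radiotracer i.v. (28.4 ± 4.1 MBq, 0.1 mL). At 20 min, blood was drawn from the retro-orbital sinus and the animals were killed. Plasma, liver, kidneys, brain, bile and urine were collected. Tissues were homogenised, proteins precipitated with acetonitrile, then spun at 12,000 g, 5 min, 4°C. Percent unchanged radiotracer was determined by radio-TLC.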

[9] = target: T2, Abcg2 (Mus musculus, UniProt Q7TMS5); format: in vivo; conditions: Abcg2^(-/-) and Abcb1a/b^(-/-)Abcg2^(-/-) mice, microdose
T2 sequence (Q7TMS5 1-657): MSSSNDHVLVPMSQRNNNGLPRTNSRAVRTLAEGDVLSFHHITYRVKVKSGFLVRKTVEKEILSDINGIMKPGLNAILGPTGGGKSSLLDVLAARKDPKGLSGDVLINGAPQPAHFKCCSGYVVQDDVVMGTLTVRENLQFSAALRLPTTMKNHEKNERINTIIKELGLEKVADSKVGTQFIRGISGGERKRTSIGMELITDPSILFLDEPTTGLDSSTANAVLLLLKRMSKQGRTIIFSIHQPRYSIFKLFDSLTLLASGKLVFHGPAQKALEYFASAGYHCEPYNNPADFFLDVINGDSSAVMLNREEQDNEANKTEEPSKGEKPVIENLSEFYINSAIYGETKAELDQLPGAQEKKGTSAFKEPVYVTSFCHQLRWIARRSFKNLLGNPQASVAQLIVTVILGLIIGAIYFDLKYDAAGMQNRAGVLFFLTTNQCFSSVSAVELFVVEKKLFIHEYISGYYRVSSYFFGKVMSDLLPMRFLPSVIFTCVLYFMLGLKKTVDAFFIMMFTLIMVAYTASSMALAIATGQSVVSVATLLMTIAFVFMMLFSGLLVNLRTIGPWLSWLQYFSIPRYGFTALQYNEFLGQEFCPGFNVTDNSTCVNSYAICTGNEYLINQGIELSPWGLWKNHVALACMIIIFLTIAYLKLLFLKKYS
How it was run: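 Female FVB Abcg2(-/-), Abcb1a/b(-/-)Abcg2(-/-) and wild-type mice, 7–8 weeks old, under isoflurane, had 60-min dynamic PET started with a tail-vein i.v. microdose of radiotracer (26.6 ± 10.5 MBq, 0.1 mL). The kidney-to-urine rate constant kurine was derived from 4.5–45 min data, given as mean ± S.D. Knockouts were compared with wild-type by one-way ANOVA with Tukey's test.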

[10] = target: T1, Abcb1a/b; format: in vivo; conditions: wild-type and Abcg2^(-/-) mice, microdose
[11] = format: in vivo, mice
How it was run: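 Female FVB wild-type mice under isoflurane had 60-min dynamic PET after tail-vein injection of radiotracer mixed with test compound (10 mg/kg) or its vehicle (4 mL/kg), versus radiotracer alone. Liver and kidney kuptake came from an integration plot over 0.3–3.5 min. kurine and kbile came from 4.5–45 min data, with biliary activity taken as gallbladder + duodenum + intestine. Extraction ratio = kuptake divided by assumed blood flow (liver 1.0, kidney 4.1 mL/min/g).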

[12] = wild-type mice, microdose i.v., integration plot 0.3-3.5 min

## COc1ccc2c3c([nH]c2c1)[C@H](CC(C)C)N1C(=O)[C@H](CCC(=O)OC(C)(C)C)NC(=O)[C@@H]1C3 [Ko143, (3S,6S,12aS)-1,2,3,4,6,7,12,12a-octahydro-9-methoxy-6-(2-methylpropyl)-1,4-dioxopyrazino[1’,2’:1,6]pyrido[3,4-b]indole-3-propanoic acid 1,1-dimethylethyl ester]
[1]
  effect on human ABCB1 ATPase activity: stimulated
[2]
  plasma concentration: 420 nM
[3]
  brain concentrations, fold higher than in Abcg2^(-/-) mice: about 3 fold
[4]
  unbound fraction in plasma: 0.0293
[5]
  tolerability: well tolerated
[6]
  concentration at 1 h: 12 nM

## polysorbate 80
[7]; 0.05% w/v, Caco-2 cells
  inhibition of ABCB1 activity: only partially inhibited

## polyethylene glycol 300 [PEG300]
[7]; 20% v/v, Caco-2 and MDR1-MDCK cell monolayers
  inhibition of ABCB1 activity: almost complete in vitro inhibition

## CC(C)C[C@H]1c2[nH]c3cc(O[11CH3])ccc3c2C[C@H]2C(=O)N[C@@H](CCC(=O)OC(C)(C)C)C(=O)N21 [[^11C]Ko143]
[8]; Abcb1a/b^(-/-)Abcg2^(-/-) mice
  Percentage of unchanged radiotracer, Bile: 1.5 ± 1.0%
  Percentage of unchanged radiotracer, Brain: 73.2 ± 2.4 ^a %
  Percentage of unchanged radiotracer, Kidney: 21.6 ± 2.0%
  Percentage of unchanged radiotracer, Liver: 16.0 ± 1.8%
  Percentage of unchanged radiotracer, Plasma: 34.7 ± 0.4%
[8]; wild-type mice
  Percentage of unchanged radiotracer, Bile: 15.2 ± 21.0%
  Percentage of unchanged radiotracer, Brain: 51.5 ± 13.9%
  Percentage of unchanged radiotracer, Kidney: 35.6 ± 9.6%
  Percentage of unchanged radiotracer, Liver: 17.4 ± 2.7%
  Percentage of unchanged radiotracer, Plasma: 36.0 ± 1.5%
[9]
  kurine compared with wild-type mice: significantly lower
[10]
  brain concentration-time curves, fold lower than in Abcb1a/b^(-/-) and Abcb1a/b^(-/-)Abcg2^(-/-) mice: approximately 2 fold
[11]; wild-type mice co-injected with Ko143 vehicle
  kbile, fold lower than with [^11C]Ko143 alone: 2.4 fold
[11]; wild-type mice co-injected with unlabeled Ko143 (10 mg/kg)
  kbile, fold lower than with [^11C]Ko143 alone: 1.9 fold
[11]; wild-type mice co-injected with unlabeled Ko143 (10 mg/kg) or Ko143 vehicle
  kurine: almost decreased to zero
[11]; [12]
  mean kuptake, kidney: 0.262 mL/min/g tissue
  mean kuptake, liver: 0.689 mL/min/g tissue
